Assay results from ChEMBL document CHEMBL3351505, “Ultrasound-assisted synthesis of novel 1,2,3-triazoles coupled diaryl sulfone moieties by the CuAAC reaction, and biological evaluation of them as antioxidant and antimicrobial agents” (Eur J Med Chem, 2014).
In brackets after ≈: the same amount, converted by molar mass. Activity calls are given as the source filed them. The calls are words filed in the database; no cut-off is given here.

Legend:
[1] = tested on: Pseudomonas aeruginosa; assay: Antibacterial activity against Pseudomonas aeruginosa ATCC 27953 using 100 uL of test compound after 24 hrs by agar well diffusion method; assay type: functional
How it was run: (§1)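 Agar well diffusion. Nutrient agar was spread with bacterial suspension at 1×10⁸ CFU/mL, and 10 mm wells were cut. Wells were loaded with compound solution made at 200 mg per 1 mL DMSO. Plates were incubated 24 h at 37 °C and inhibition zones were measured. DMSO served as the negative control.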

[2] = tested on: Micrococcus luteus; assay: Antibacterial activity against Sarcina lutea after 24 hrs by two fold serial dilution method; assay type: functional
[3] = tested on: Bacillus subtilis; assay: Antibacterial activity against Bacillus subtilis ATCC 6633 after 24 hrs by two fold serial dilution method; assay type: functional
[4] = tested on: Aspergillus niger; assay: Antifungal activity against Aspergillus niger after 48 hrs by two fold serial dilution method; assay type: functional
How it was run: (§2)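 Two-fold serial broth dilution in a suitable broth, run only on compounds giving inhibition zones of at least 16 mm. Final concentrations were […]. Each 5 mL received 0.1 mL inoculum and was incubated 48 h at 28 °C. MIC was the lowest concentration without growth.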

[5] = tested on: Candida albicans; assay: Antifungal activity against Candida albicans NRRL Y-477 after 48 hrs by two fold serial dilution method; assay type: functional; how it was run: as §2
[6] = tested on: Bacillus subtilis; assay: Antibacterial activity against Bacillus subtilis ATCC 6633 using 100 uL of test compound after 24 hrs by agar well diffusion method; assay type: functional; how it was run: as §1
[7] = tested on: Escherichia coli; assay: Antibacterial activity against Escherichia coli ATCC 25922 using 100 uL of test compound after 24 hrs by agar well diffusion method; assay type: functional; how it was run: as §1
[8] = Antioxidant activity assessed as DPPH free radical scavenging activity by spectrophotometric assay; assay type: physicochemical
How it was run: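 Sample solutions at several concentrations were added to 0.004% DPPH in methanol and incubated 60 min in the dark. Absorbance was read at 517 nm against a blank. Inhibition % = (A_blank − A_sample)/A_blank × 100, where the control contained all reagents except the test compound.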

[9] = tested on: Priestia megaterium; assay: Antibacterial activity against Bacillus megaterium ATCC 9885 using 100 uL of test compound after 24 hrs by agar well diffusion method; assay type: functional; how it was run: as §1
[10] = tested on: Pseudomonas aeruginosa; assay: Antibacterial activity against Pseudomonas aeruginosa ATCC 27953 after 24 hrs by two fold serial dilution method; assay type: functional
[11] = tested on: Escherichia coli; assay: Antibacterial activity against Escherichia coli ATCC 25922 after 24 hrs by two fold serial dilution method; assay type: functional
[12] = tested on: Staphylococcus aureus; assay: Antibacterial activity against Staphylococcus aureus ATCC 29213 using 100 uL of test compound after 24 hrs by agar well diffusion method; assay type: functional; how it was run: as §1
[13] = tested on: Micrococcus luteus; assay: Antibacterial activity against Sarcina lutea using 100 uL of test compound after 24 hrs by agar well diffusion method; assay type: functional; how it was run: as §1
[14] = tested on: Staphylococcus aureus; assay: Antibacterial activity against Staphylococcus aureus ATCC 29213 after 24 hrs by two fold serial dilution method; assay type: functional
[15] = tested on: Klebsiella pneumoniae; assay: Antibacterial activity against Klebsiella pneumoniae ATCC 13883 using 100 uL of test compound after 24 hrs by agar well diffusion method; assay type: functional; how it was run: as §1
[16] = tested on: Priestia megaterium; assay: Antibacterial activity against Bacillus megaterium ATCC 9885 after 24 hrs by two fold serial dilution method; assay type: functional
[17] = tested on: Saccharomyces cerevisiae; assay: Antifungal activity against Saccharomyces cerevisiae using 100 uL of test compound after 48 hrs by agar well diffusion method; assay type: functional
How it was run: as §1, with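 “Sabouraud dextrose” for “Nutrient”, “yeast or fungal” for “bacterial”, “1×10⁶” for “1×10⁸”, “48” for “24”, “28” for “37”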

[18] = tested on: Saccharomyces cerevisiae; assay: Antifungal activity against Saccharomyces cerevisiae after 48 hrs by two fold serial dilution method; assay type: functional; how it was run: as §2
[19] = tested on: Klebsiella pneumoniae; assay: Antibacterial activity against Klebsiella pneumoniae ATCC 13883 after 24 hrs by two fold serial dilution method; assay type: functional
[20] = tested on: Aspergillus niger; assay: Antifungal activity against Aspergillus niger using 100 uL of test compound after 48 hrs by agar well diffusion method; assay type: functional
How it was run: as §1, with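 “Sabouraud dextrose” for “Nutrient”, “yeast or fungal” for “bacterial”, “1×10⁶” for “1×10⁸”, “48” for “24”, “28” for “37”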

[21] = tested on: Candida albicans; assay: Antifungal activity against Candida albicans NRRL Y-477 using 100 uL of test compound after 48 hrs by agar well diffusion method; assay type: functional
How it was run: as §1, with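 “Sabouraud dextrose” for “Nutrient”, “yeast or fungal” for “bacterial”, “1×10⁶” for “1×10⁸”, “48” for “24”, “28” for “37”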

Structure (SMILES) | diameter of the inhibition zone (DIZ) [1] | MIC [2] | MIC ([3]; ATCC 6633, 24 h) [µg/mL] | MIC [4] [µg/mL] | MIC [5] | diameter of the inhibition zone (DIZ) [6] [mm] | diameter of the inhibition zone (DIZ) [7] [mm] | IC50 [8] [µg/mL] | diameter of the inhibition zone (DIZ) [9] | MIC [10] | diameter of the inhibition zone (DIZ) [12] [mm] | diameter of the inhibition zone (DIZ) [13] | diameter of the inhibition zone (DIZ) [15] | MIC ([16]; ATCC 9885, 24 h) [µg/mL] | diameter of the inhibition zone (DIZ) [17] | MIC [18] | diameter of the inhibition zone (DIZ) [20] [mm] | diameter of the inhibition zone (DIZ) [21] | MIC ([11]; ATCC 25922, 24 h) [µg/mL] | MIC ([14]; ATCC 29213, 24 h) [µg/mL] | further results
O=C(Cn1cc(CC(O)c2ccc(S(=O)(=O)c3ccccc3)cc2)nn1)c1ccc(F)cc1 (centres undefined) | 19 mm | 200 µg/mL (≈ 430 µM) | 200 (≈ 430 µM) | 50 (≈ 107 µM) | inactive | 19 | 14 | 275 (≈ 591 µM) | 17 mm | 200 µg/mL (≈ 430 µM) | 14 | 20 mm | 15 mm | 200 (≈ 430 µM) | inactive | inactive | 32 | 13 mm | – | – | MIC [11]: inactive; MIC [14]: inactive; MIC [19]: inactive
O=C(Cn1cc(COC(Cc2cn(CC(=O)c3ccc(Br)cc3)nn2)c2ccc(S(=O)(=O)c3ccccc3)cc2)nn1)c1ccc(Br)cc1 (centres undefined) | inactive | 200 µg/mL (≈ 249 µM) | 200 (≈ 249 µM) | 200 (≈ 249 µM) | – | 17 | 17 | 150 (≈ 186 µM) | 20 mm | inactive | 17 | 22 mm | inactive | 200 (≈ 249 µM) | 20 mm | 200 µg/mL (≈ 249 µM) | 20 | 21 mm | 200 (≈ 249 µM) | 200 (≈ 249 µM) | MIC ([5]; NRRL Y-477, 48 h): 200 µg/mL (≈ 249 µM); MIC [19]: inactive
CC(Cc1cn(CC(=O)c2ccc(F)cc2)nn1)(OCc1cn(CC(=O)c2ccc(F)cc2)nn1)c1ccc(S(=O)(=O)c2ccccc2)cc1 (centres undefined) | 27 mm | 50 µg/mL (≈ 71.8 µM) | – | 25 (≈ 35.9 µM) | inactive | 15 | 25 | 150 (≈ 215 µM) | 17 mm | 100 µg/mL (≈ 144 µM) | 27 | 26 mm | 26 mm | 200 (≈ 287 µM) | 15 mm | inactive | 34 | inactive | 100 (≈ 144 µM) | 100 (≈ 144 µM) | MIC [3]: inactive; MIC ([19]; ATCC 13883, 24 h): 100 µg/mL (≈ 144 µM)
CC(O)(Cc1cn(CC(=O)c2ccc(Br)cc2)nn1)c1ccc(S(=O)(=O)c2ccccc2)cc1 (centres undefined) | 19 mm | inactive | 200 (≈ 370 µM) | 200 (≈ 370 µM) | inactive | 17 | 17 | 800 (≈ 1480 µM) | inactive | 200 µg/mL (≈ 370 µM) | 17 | inactive | 19 mm | – | 14 mm | inactive | 20 | 15 mm | 200 (≈ 370 µM) | 200 (≈ 370 µM) | MIC [16]: inactive; MIC ([19]; ATCC 13883, 24 h): 200 µg/mL (≈ 370 µM)
